According to ChEMBL document CHEMBL1147740, “Synthesis and biological activity of isoxazolidinyl polycyclic aromatic hydrocarbons: potential DNA intercalators” (J Med Chem, 2006):
≈ marks a conversion by molar mass, not a printed value. Calls of active or inactive are those of the source. No cut-off for these calls is given here. *1 amine or outer side, *2 acyl side, *3 side chain or, on linkers, in order; H or OH if unused. Where a SMILES comes first, the peptide text is derived from it. Bridges are numbered along the chain shown (N, C = ends). Roman numbers before positions name the chains, in order. [ ]: non-standard residue; d: D form. Actinocin(1to9) = Cc1c2oc3c(C)ccc(C(=O)[*:2])c3nc-2c(C(=O)[*:1])c(N)c1=O; NMeV = CN[C@H](C(=O)O)C(C)C; Sar = CNCC(=O)O

How the values were obtained:
[1] = system: MOLT-3; test: Cytotoxicity against MOLT3 Leukemia cells by MTS assay; assay type: functional, cell-based, Homo sapiens
Method in brief: (§1)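 MTS tetrazolium reduction assay; cells grown under optimal culture conditions for 20 h with compound at 10 to 500 µM or without it; MTS reagent then added for 1 h at 37 °C, humidified 5% CO2; absorbance read at 490 nm. Triplicate. IC50 is the concentration giving 50% reduction of absorbance.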

[2] = system: THP-1; test: Cytotoxicity against THP1 Leukemia cells by MTS assay; assay type: functional, cell-based, Homo sapiens; method in brief: as §1
[3] = system: U-937; test: Cytotoxicity against U937 Lymphoma cells by MTS assay; assay type: functional, cell-based, Homo sapiens; method in brief: as §1
[4] = system: Vero; test: Cytotoxicity against normal vero kidney cells by MTS assay; assay type: functional, cell-based, Chlorocebus sabaeus; method in brief: as §1
[5] = system: MOLT-3; test: Cytotoxicity against MOLT3 Leukemia cells after 24 hrs of treatment; assay type: functional, cell-based; settings: Homo sapiens, MOLT-3, 24 h
Method in brief: (§2)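 Trypan blue exclusion; cells exposed under optimal culture conditions to new compounds at 10 to 500 µM (actinomycin D 1 to 200 µM) or control medium for the stated time. CC50 is the concentration causing 50% toxicity by trypan blue.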

[6] = system: MOLT-3; test: Cytotoxicity against MOLT3 Leukemia cells after 48 hrs of treatment; assay type: functional, cell-based; settings: Homo sapiens, MOLT-3, 48 h; method in brief: as §2
[7] = system: MOLT-3; test: Cytotoxicity against MOLT3 Leukemia cells after 72 hrs of treatment; assay type: functional, cell-based; settings: Homo sapiens, MOLT-3, 72 h; method in brief: as §2
[8] = system: MOLT-3; test: Potentiation of fas-mediated apoptosis in MOLT3 cells; assay type: functional, cell-based; settings: Homo sapiens
Method in brief: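 MOLT-3 cells given anti-fas antibody (CH11) at 25, 50 or 100 ng/mL, alone or immediately after compound at 25 or 50 µM. Cultured 20 h, stained with acridine orange, and apoptosis scored by fluorescence microscopy.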

[9] = system: HEL; test: Antiviral activity against HEL cells; assay type: functional, Homo sapiens
Method in brief: (§3)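 Cytotoxicity scored as the concentration giving a microscopically detectable alteration of normal cell morphology in HEL, HeLa or Vero cells.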

[10] = system: Vero; test: Antiviral activity against vero cells; assay type: functional, Chlorocebus sabaeus; method in brief: as §3
[11] = system: HeLa; test: Antiviral activity against HeLa cells; assay type: functional, Homo sapiens; method in brief: as §3
[12] = system: Human alphaherpesvirus 1; test: Antiviral activity against Herpes simplex virus 1 KOS strain in HEL cells; assay type: functional, Human herpesvirus 1 strain KOS; settings: Human alphaherpesvirus 1, KOS
Method in brief: (§4)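 Minimum inhibitory concentration (µg/mL) needed to reduce virus-induced cytopathogenicity by 50%; HSV strains in HEL cells, Punta Toro virus in Vero cells.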

[13] = system: Human alphaherpesvirus 2; test: Antiviral activity against Herpes simplex virus 2 G strain in HEL cells; assay type: functional; settings: Human alphaherpesvirus 2, G; method in brief: as §4
[14] = system: Vaccinia virus; test: Antiviral activity against Vaccinia virus in HEL cells; assay type: functional; settings: Orthopoxvirus vaccinia
Method in brief: (§5)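 Virus infection of HEL cell cultures. The endpoint is the minimum inhibitory concentration (µg/mL) that reduces virus-induced cytopathogenicity by 50%.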

[15] = system: Vesicular stomatitis virus; test: Antiviral activity against Vesicular stomatitis virus in HEL cells; assay type: functional; method in brief: as §5
[16] = system: Human alphaherpesvirus 1; test: Antiviral activity against herpes simplex virus 1 TK- KOS ACVr strain in HEL cells; assay type: functional; method in brief: as §4
[17] = system: Human respirovirus 3; test: Antiviral activity against Parainfluenza-3 virus in vero cells; assay type: functional
Method in brief: (§6)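 Virus infection of Vero cell cultures. The endpoint is the minimum inhibitory concentration (µg/mL) that reduces virus-induced cytopathogenicity by 50%.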

[18] = system: Mammalian orthoreovirus 1; test: Antiviral activity against Reovirus 1 in vero cells; assay type: functional; method in brief: as §6
[19] = system: Sindbis virus; test: Antiviral activity against Sindbis virus in vero cells; assay type: functional; method in brief: as §6
[20] = system: Coxsackievirus B4; test: Antiviral activity against Coxsackie virus B4 in vero cells; assay type: functional; settings: Enterovirus B; method in brief: as §6
[21] = system: Punta Toro virus; test: Antiviral activity against Punta Toro virus in vero cells; assay type: functional; method in brief: as §4
[22] = system: Respiratory syncytial virus; test: Antiviral activity against Respiratory syncytial virus in HeLa cells; assay type: functional; settings: human respiratory syncytial virus
Method in brief: (§7)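 Virus infection of HeLa cell cultures. The endpoint is the minimum inhibitory concentration (µg/mL) that reduces virus-induced cytopathogenicity by 50%.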

[23] = system: Coxsackievirus B4; test: Antiviral activity against Coxsackie virus B4 in HeLa cells; assay type: functional; settings: Enterovirus B; method in brief: as §7
[24] = system: Vesicular stomatitis virus; test: Antiviral activity against Vesicular stomatitis virus in HeLa cells; assay type: functional; method in brief: as §7
[25] = Homo sapiens, HEL, read-out: MCC
[26] = Chlorocebus sabaeus, Vero, read-out: MCC
[27] = Homo sapiens, HeLa, read-out: MCC
[28] = Human alphaherpesvirus 1, TK- KOS ACVr, read-out: MIC50
[29] = Punta Toro virus, read-out: MIC50

OC[C@@H]1C[C@H](c2c3ccccc3cc3ccccc23)N(Cc2ccccc2)O1 (racemic)
IC50 ([1]; Homo sapiens, MOLT-3): > 500 µM

CN1O[C@H](CO)C[C@@H]1c1ccc2ccc3cccc4ccc1c2c34 (racemic)
IC50 ([2]; Homo sapiens, THP-1): 107 µM
IC50 ([1]; Homo sapiens, MOLT-3): 112 µM
IC50 ([3]; Homo sapiens, U-937): 111 µM
IC50 ([4]; Chlorocebus sabaeus, Vero): 159 µM
AC50 [5]: 118 µM
CC50 [5]: 278 µM
AC50 [6]: 71 µM
CC50 [6]: 168 µM
AC50 [7]: 67 µM
CC50 [7]: 133 µM

OC[C@@H]1C[C@H](c2cc3ccccc3c3ccccc23)N(Cc2ccccc2)O1 (racemic)
Activity [8]: Active
IC50 ([2]; Homo sapiens, THP-1): 50 µM
IC50 ([1]; Homo sapiens, MOLT-3): 78 µM
IC50 ([3]; Homo sapiens, U-937): 54 µM
IC50 ([4]; Chlorocebus sabaeus, Vero): 63 µM
AC50 [5]: 69 µM
CC50 [5]: 73 µM

CN1O[C@H](CO)C[C@@H]1c1cc2ccccc2c2ccccc12 (racemic)
IC50 ([2]; Homo sapiens, THP-1): 169 µM
IC50 ([1]; Homo sapiens, MOLT-3): 125 µM
IC50 ([3]; Homo sapiens, U-937): 153 µM
IC50 ([4]; Chlorocebus sabaeus, Vero): 246 µM
MCC [9, 25]: 400 µg/mL
MCC [10, 26]: 80 µg/mL
MCC [11, 27]: 80 µg/mL
MIC50 [12]: > 80 µg/mL
MIC50 [13]: > 80 µg/mL
MIC50 [14]: > 80 µg/mL
MIC50 [15]: > 80 µg/mL
MIC50 [16, 28]: 48 µg/mL (≈ 164 µM)
MIC50 [17]: > 16 µg/mL
MIC50 [18]: > 16 µg/mL
MIC50 [19]: > 16 µg/mL
MIC50 [20]: > 16 µg/mL
MIC50 [21, 29]: 9.6 µg/mL (≈ 32.7 µM)
MIC50 [22]: > 16 µg/mL
MIC50 [23]: > 16 µg/mL
MIC50 [24]: > 16 µg/mL

CN1O[C@@H](CO)C[C@@H]1c1c2ccccc2cc2ccccc12 (racemic)
IC50 ([1]; Homo sapiens, MOLT-3): > 500 µM

OC[C@@H]1C[C@H](c2ccc3ccc4cccc5ccc2c3c45)N(Cc2ccccc2)O1 (racemic)
IC50 ([2]; Homo sapiens, THP-1): 192 µM
IC50 ([1]; Homo sapiens, MOLT-3): 127 µM
IC50 ([3]; Homo sapiens, U-937): 193 µM
IC50 ([4]; Chlorocebus sabaeus, Vero): 301 µM
AC50 [5]: > 500 µM
CC50 [5]: > 500 µM
AC50 [6]: 97 µM
CC50 [6]: 97 µM
AC50 [7]: 67 µM
CC50 [7]: 58 µM

OC[C@H]1C[C@H](c2c3ccccc3cc3ccccc23)N(Cc2ccccc2)O1 (racemic)
IC50 ([1]; Homo sapiens, MOLT-3): > 500 µM

CN1O[C@H](CO)C[C@@H]1c1c2ccccc2cc2ccccc12 (relative stereo)
IC50 ([1]; Homo sapiens, MOLT-3): > 500 µM

CN1O[C@H](CO)C[C@@H]1c1cc2ccccc2c2ccccc12 (relative stereo)
IC50 ([2]; thp-1): 148 µM
IC50 ([1]; molt-3): 128 µM
IC50 ([3]; u-937): 154 µM
IC50 ([4]; vero): 231 µM
MCC [9]: 400 µg/mL
MCC [10]: 80 µg/mL
MCC [11]: 80 µg/mL
MIC50 [16]: >80 µg/mL
MIC50 [21]: 9.6 µg/mL (≈ 32.7 µM)

Nc1ncnc2c1ncn2C[C@H](O)CO [(S)-DHPA]
MCC [10, 26]: > 400 µg/mL
MCC [11, 27]: > 400 µg/mL
MIC50 [17]: 400 µg/mL (≈ 1910 µM)
MIC50 [18]: 240 µg/mL (≈ 1150 µM)
MIC50 [19]: > 400 µg/mL
MIC50 [20]: > 400 µg/mL
MIC50 [21, 29]: > 400 µg/mL
MIC50 [22]: > 400 µg/mL
MIC50 [23]: > 400 µg/mL
MIC50 [24]: > 400 µg/mL

Nc1nc2c(ncn2COCCO)c(=O)[nH]1 [ACYCLOVIR]
MCC [9, 25]: > 400 µg/mL
MIC50 [12]: 0.384 µg/mL (≈ 1.71 µM)
MIC50 [13]: 0.384 µg/mL (≈ 1.71 µM)
MIC50 [14]: > 400 µg/mL
MIC50 [15]: > 400 µg/mL
MIC50 [16, 28]: 48 µg/mL (≈ 213 µM)

O=c1[nH]c(=O)n([C@H]2C[C@H](O)[C@@H](CO)O2)cc1/C=C/Br [BRIVUDINE]
MCC [9, 25]: > 400 µg/mL
MCC [10, 26]: > 400 µg/mL
MCC [11, 27]: > 400 µg/mL
MIC50 [12]: 0.128 µg/mL (≈ 0.384 µM)
MIC50 [13]: 240 µg/mL (≈ 720 µM)
MIC50 [14]: 48 µg/mL (≈ 144 µM)
MIC50 [15]: > 400 µg/mL
MIC50 [16, 28]: > 400 µg/mL
MIC50 [17]: > 400 µg/mL
MIC50 [18]: > 400 µg/mL
MIC50 [19]: > 400 µg/mL
MIC50 [20]: > 400 µg/mL
MIC50 [21, 29]: > 400 µg/mL
MIC50 [22]: > 400 µg/mL
MIC50 [23]: > 400 µg/mL
MIC50 [24]: > 400 µg/mL

Cc1c2oc3c(C)ccc(C(=O)N[C@@H]4C(=O)N[C@H](C(C)C)C(=O)N5CCC[C@H]5C(=O)N(C)CC(=O)N(C)[C@@H](C(C)C)C(=O)O[C@@H]4C)c3nc-2c(C(=O)N[C@@H]2C(=O)N[C@H](C(C)C)C(=O)N3CCC[C@H]3C(=O)N(C)CC(=O)N(C)[C@@H](C(C)C)C(=O)O[C@@H]2C)c(N)c1=O [DACTINOMYCIN] (I: T[dV]P[Sar][NMeV] / II: T[dV]P[Sar][NMeV]; ester I:1-I:C, II:1-II:C; linker I:N-II:N via Actinocin(1to9))
IC50 ([1]; Homo sapiens, MOLT-3): < 1 µM
IC50 ([3]; Homo sapiens, U-937): < 1 µM

Nc1nc2c(ncn2COC(CO)CO)c(=O)[nH]1 [GANCICLOVIR]
MCC [9, 25]: > 100 µg/mL
MIC50 [12]: 0.096 µg/mL (≈ 0.376 µM)
MIC50 [13]: 0.032 µg/mL (≈ 0.125 µM)
MIC50 [14]: > 100 µg/mL
MIC50 [15]: > 100 µg/mL
MIC50 [16, 28]: 0.48 µg/mL (≈ 1.88 µM)

NC(=O)c1ncn([C@@H]2O[C@H](CO)[C@@H](O)[C@H]2O)n1 [RIBAVIRIN]
MCC [9, 25]: > 400 µg/mL
MCC [10, 26]: > 400 µg/mL
MCC [11, 27]: > 400 µg/mL
MIC50 [12]: 240 µg/mL (≈ 983 µM)
MIC50 [13]: > 400 µg/mL
MIC50 [14]: 80 µg/mL (≈ 328 µM)
MIC50 [15]: 240 µg/mL (≈ 983 µM)
MIC50 [16, 28]: > 400 µg/mL
MIC50 [17]: 48 µg/mL (≈ 197 µM)
MIC50 [18]: 16 µg/mL (≈ 65.5 µM)
MIC50 [19]: > 400 µg/mL
MIC50 [20]: > 400 µg/mL
MIC50 [21, 29]: 80 µg/mL (≈ 328 µM)
MIC50 [22]: 9.6 µg/mL (≈ 39.3 µM)
MIC50 [23]: 9.6 µg/mL (≈ 39.3 µM)
MIC50 [24]: 16 µg/mL (≈ 65.5 µM)
